Where “and” joins values, the source holds several entries; their conditions need not be identical. Equal values may be shown once.
Columns and labels:
[1] = target: recombinant human BRD4 BD1 (Homo sapiens, UniProt O60885); test: Competitive fluorescence-polarization binding assay, BRD4 BD1; details: for Ki: BRD4 BD1 Ki, FP competitive binding, Tables 1, 2, 7 and text
[2] = target: recombinant human BRD4 BD2 (Homo sapiens, UniProt O60885); test: Competitive fluorescence-polarization binding assay, BRD4 BD2; details: for Ki: BRD4 BD2 Ki, FP competitive binding
MV4;11 xenograft tumors = details: mouse, in vivo
[3] = system: MV4;11 acute leukemia cell line; test: Cell growth inhibition; type: cell-based; details: Homo sapiens, MV4-11, 96 h, read-out: IC50 MV4;11 cell growth inhibition
[4] = Solubility in the dosing vehicle; type: physicochemical; details: 5% DMSO+10% Cremophor+85% saline
Aqueous solubility = type: physicochemical
Pharmacokinetics in rats = type: in vivo, Sprague Dawley rats; details: for CL: Rat, PO (25 mg/kg)
In short: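 Sprague Dawley rats got test compound iv at 5 mg/kg or orally at 25 mg/kg in a vehicle of 20% (v/v) PCP and 70% (v/v) PBS. Blood (100 μL) was drawn by catheter at 0, 5, 15 and 30 min and 1, 2, 4, 6, 8 and 24 hr, then spun at 15 000 rpm for 10 min. Plasma was stored at −80 °C and assayed by validated LC–MS/MS. Parameters were derived noncompartmentally.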

PARP = test: Western blot of PARP cleavage in MV4; type: cell-based, human; details: MV4;11 cells, 24 h
[5] = system: MDA-MB-231 xenograft tumors
p21 = test: Western blot of p21 in MV4; type: cell-based, human; details: MV4;11 cells, 24 h
all other 371 kinases = test: DiscoverX KINOMEscan kinase screening, remaining panel; type: binding, human; details: read-out: IC50 against all other 371 kinases
c-Myc = test: Western blot of c-Myc in MV4; type: cell-based, human; details: MV4;11 cells, 1 h, different concentrations
[6] = system: MOLM-13 acute leukemia cell line; test: Cell growth inhibition; type: cell-based; details: Homo sapiens, MOLM-13, 96 h, read-out: IC50 MOLM-13 cell growth inhibition
[7] = Table 4 second column as headed

COc1cc2c(cc1-c1c(C)noc1C)[nH]c1ncnc(-n3nnc4ccccc43)c12 [Compound 28, 4-(4-(1H-Benzo[d][1,2,3]triazol-1-yl)-6-methoxy-9H-pyrimido[4,5-b]indol-7-yl)-3,5-dimethylisoxazole]
binding to BRD4 BD1 at 1 μM ([1]; FP binding, 1 μM): fails to show any appreciable binding
binding to BRD4 BD2 at 1 μM ([2]; FP binding, 1 μM): fails to show any appreciable binding

COc1cc2c(cc1-c1c(C)noc1C)ncc1[nH]c(=O)n([C@H](C)c3ccccn3)c12 [Compound 5, I-BET151, reference compound]
weight loss or other signs of toxicity (MV4;11 xenograft tumors): did not cause weight loss or other signs of toxicity
IC50 [3]: 162 ± 112 nM

COc1cc2c(cc1-c1c(C)noc1C)[nH]c1ncnc(-c3c(C)[nH]c4ccccc34)c12 [Compound 21, 4-(6-Methoxy-4-(2-methyl-1H-indol-3-yl)-9H-pyrimido[4,5-b]indol-7-yl)-3,5-dimethylisoxazole]
solubility in the dosing vehicle [4]: difficult to dissolve
aqueous solubility (Aqueous solubility): poor
CL (Pharmacokinetics in rats): 31.7 mL/min/kg
Cmax (Pharmacokinetics in rats; Sprague Dawley, rat, plasma, po, 25 mg/kg): 1470 ng/mL and ~3 µM

COc1cc2c(cc1-c1c(C)noc1C)[nH]c1nc(C)nc(-c3ccnc4ccccc34)c12 [Compound 31, 4-(6-Methoxy-2-methyl-4-(quinolin-4-yl)-9H-pyrimido[4,5-b]indol-7-yl)-3,5-dimethylisoxazole]
cleavage of PARP (marker of apoptosis) (PARP): cleavage of PARP
weight loss or other signs of toxicity (MV4;11 xenograft tumors): did not cause weight loss or other signs of toxicity
tumor growth inhibition ([5]; MDA-MB-231 xenograft in mice, 40 mg/kg dosing daily, during the treatment period): essentially complete tumor growth inhibition
weight loss or other signs of toxicity ([5]; mouse, in vivo): did not experience weight loss or other signs of toxicity
effect on p21 protein level (p21): effective in inducing upregulation of the cell cycle regulator p21
IC50 (all other 371 kinases): > 50000 nM
solubility in the dosing vehicle [4]: readily soluble
effect on c-Myc protein level (c-Myc): rapid down-regulation of c-Myc at as early as the 1 h time-point and in a dose-dependent manner
CL (Pharmacokinetics in rats): 14.7 mL/min/kg

COc1cc2c(cc1-c1c(C)noc1C)[nH]c1ncnc(-c3c[nH]c4cc(F)ccc34)c12 [Compound 20, 4-(4-(6-Fluoro-1H-indol-3-yl)-6-methoxy-9H-pyrimido[4,5-b]indol-7-yl)-3,5-dimethylisoxazole]
IC50 [6]: 374 ± 52 nM
IC50 [1]: 2.2 ± 1 nM
Ki [1]: 2.6 nM
IC50 [2]: 12.2 ± 4.2 nM
Ki [2, 7]: 2.6 ± 0.8 nM
Ki ([2]; Tables 1, 2, 7 and text): 1 nM
IC50 [3]: 76 ± 31 nM

COc1cc2c(cc1-c1c(C)noc1C)[nH]c1nc(C)nc(-c3c(C)ccc4ncccc34)c12 [Compound 33, 4-(6-Methoxy-2-methyl-4-(6-methylquinolin-5-yl)-9H-pyrimido[4,5-b]indol-7-yl)-3,5-dimethyl-isoxazole]
IC50 [6]: 220 ± 101 nM
IC50 [1]: 93.8 ± 15.8 nM
Ki [1]: 38.4 ± 10.5 nM
IC50 [2]: 36.3 ± 6.9 nM
Ki ([2]; Tables 1, 2, 7 and text): 10.5 ± 1.9 nM
IC50 [3]: 99 ± 43 nM

COc1cc2c(cc1-c1c(C)noc1C)[nH]c1ncnc(-c3c(C)[nH]c4cc(F)ccc34)c12 [Compound 22, 4-(4-(6-Fluoro-2-methyl-1H-indol-3-yl)-6-methoxy-9H-pyrimido[4,5-b]indol-7-yl)-3,5-dimethyl isoxazole]
IC50 [6]: 51 ± 6 nM
IC50 [1]: 2.3 ± 1.1 nM
Ki [1]: < 1 nM
IC50 [2]: 5.6 ± 1.9 nM
Ki [2, 7]: 0.9 ± 0.3 nM
Ki ([2]; Tables 1, 2, 7 and text): < 1 nM
IC50 [3]: 5.1 ± 2.8 nM

COc1cc2c(cc1-c1c(C)noc1C)[nH]c1ccnc(-c3c(C4CC4)n[nH]c3C)c12 [Compound 6, RX-37, reference compound]
IC50 [3]: 20 ± 9 nM
